Converted amounts (≈) assume the structure as drawn.

Test [1] concerns Mycobacterium tuberculosis. The test can be described thus: microbe, parasite or virus in culture. The conditions noted are these: H37Rv.
Test [2] concerns Mycobacterium tuberculosis. Kind of test: microbe, parasite or virus in culture. The conditions noted are these: Mt103.
Test [3] has as its system Mycobacterium tuberculosis H37Rv. The test can be described thus: Inhibition of Mycobacterium tuberculosis H37Rv recombinant DesA3-mediated unsaturated fatty acid synthesis using Mycobacterium smegmatis MC2155 membrane and partially purified EthA as cofactors assessed as tuberculostearic acid levels relative control. Further details: scale not given: the % may be the effect or the level left. Summed up:
(§1)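 Cell-free desaturation: 0.5 mg M. smegmatis membrane protein, 3 μg His-tagged DesA3 purified from M. smegmatis, 500 μM palmitoyl-CoA, 1 mM NADPH, ±6 μg purified EthA, ISO 0 or 10 μg/ml final, 25 mM Tris-HCl pH 7.5; 75 min at 30°C; chloroform:methanol extraction, methyl esters, GC relative percentages.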

For test [4] the test system is unchanged. Kind of test: Inhibition of Mycobacterium tuberculosis H37Rv recombinant DesA3-mediated unsaturated fatty acid synthesis using Mycobacterium smegmatis MC2155 membrane and partially purified EthA as cofactors assessed as palmitoleic acid levels relative to control. Further details: scale not given: the % may be the effect or the level left. Summed up:
as §1

Test [5] concerns Mycobacterium tuberculosis. The test can be described thus: Antimycobacterial activity against Mycobacterium tuberculosis isolate Mt103 expressing VV16 plasmid by colorimetric resazurin microtiter assay. It is filed as functional. In a few lines: (§2)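 Resazurin colorimetric microtiter MIC in 7H9-ADC broth with 2% DMSO at 37°C; strains carry empty pVV16 or pVVethA complementation vector; ISO tested up to 40 μg/ml, highest soluble level.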

Test [6] concerns Mycobacterium tuberculosis. Kind of test: Antimycobacterial activity against wild-type Mycobacterium tuberculosis H37Rv ATCC 25618 expressing VV16 plasmid by colorimetric resazurin microtiter assay. It is filed as functional. Summed up:
as §2
(In general: The colour change of resazurin is a common sign of viable cells or microbes.)

The subject of test [7] is Mycobacterium tuberculosis H37Rv. Kind of test: Inhibition of Mycobacterium tuberculosis H37Rv recombinant DesA3-mediated unsaturated fatty acid synthesis using Mycobacterium smegmatis MC2155 membrane as cofactor assessed as tuberculostearic acid levels relative to control. Further details: scale not given: the % may be the effect or the level left. In a few lines: as §1

The test system is the same in test [8]. The test can be described thus: Inhibition of Mycobacterium tuberculosis H37Rv recombinant DesA3-mediated unsaturated fatty acid synthesis using Mycobacterium smegmatis MC2155 membrane and partially purified EthA as cofactors assessed as stearic acid levels relative to control. Further details: scale not given: the % may be the effect or the level left. Summed up: as §1

The test system is the same in test [9]. The test can be described thus: Inhibition of Mycobacterium tuberculosis H37Rv recombinant DesA3-mediated unsaturated fatty acid synthesis using Mycobacterium smegmatis MC2155 membrane as cofactor assessed as stearic acid levels relative to control. Details: scale not given: the % may be the effect or the level left. Summed up: as §1
The test system is the same in test [10]. The test can be described thus: Inhibition of Mycobacterium tuberculosis H37Rv recombinant DesA3-mediated unsaturated fatty acid synthesis using Mycobacterium smegmatis MC2155 membrane as cofactor assessed as palmitic acid levels relative to control. Details: scale not given: the % may be the effect or the level left. In a few lines:
as §1

Test [11] shares this test system. Kind of test: Inhibition of Mycobacterium tuberculosis H37Rv recombinant DesA3-mediated unsaturated fatty acid synthesis using Mycobacterium smegmatis MC2155 membrane as cofactor assessed as palmitoleic acid levels relative to control. Further details: scale not given: the % may be the effect or the level left. In a few lines:
as §1

For test [12] the test system is unchanged. The test can be described thus: Inhibition of Mycobacterium tuberculosis H37Rv recombinant DesA3-mediated unsaturated fatty acid synthesis using Mycobacterium smegmatis MC2155 membrane as cofactor assessed as oleic acid levels relative to control. Details: scale not given: the % may be the effect or the level left. Summed up: as §1
The test system is the same in test [13]. Kind of test: Inhibition of Mycobacterium tuberculosis H37Rv recombinant DesA3-mediated unsaturated fatty acid synthesis using Mycobacterium smegmatis MC2155 membrane and partially purified EthA as cofactors assessed as palmitic acid levels relative to control. Further details: scale not given: the % may be the effect or the level left. Summed up:
as §1

Test [14] shares this test system. The test can be described thus: Inhibition of Mycobacterium tuberculosis H37Rv recombinant DesA3-mediated unsaturated fatty acid synthesis using Mycobacterium smegmatis MC2155 membrane and partially purified EthA as cofactors assessed as oleic acid levels relative to control. Further details: scale not given: the % may be the effect or the level left. In a few lines:
as §1

Consider `CCc1cc(C(N)=S)ccn1` [ETHIONAMIDE], for which the MIC in test [1] and in test [2] was 5 µg/mL (≈ 30.1 µM) in each case.

As to `CC(C)CCOc1ccc(NC(=S)Nc2ccc(OCCC(C)C)cc2)cc1` [TIOCARLIDE], the Activity in test [3] came to 42.8%; in test [4], 1.9%; in [7] it was 44.7%; in test [8], 1.1%; in test [9], 1%; in test [10], 54.1%. The Activity in [11] worked out at 0.1%; in test [12], 0.1%; in [13], 49.8%; in [14], 4.4%. Also, the MIC in test [5] and in test [6] was 5 µg/mL (≈ 12.5 µM) throughout.

(Values after ChEMBL document CHEMBL1137655, “Isoxyl activation is required for bacteriostatic activity against Mycobacterium tuberculosis” (2007).)
